Assay results gathered from unrelated publications.
Lines come from different studies, so protocols differ.
Organism: Mycolicibacterium smegmatis
Read-out: microbial growth

Compound	assay	system	setting	MIC
CC(C)CC=CC=CC(=O)NC(CC(N)=O)C(=O)NC1C(=O)NC(c2ccc(O)cc2)C(=O)NC(CCCN)C(=O)NC(C(C)O)C(=O)NC(c2ccc(O)cc2)C(=O)NC(c2ccc(O)cc2)C(=O)NC(C(C)O)C(=O)NC(Cc2ccccc2)C(=O)NC(CCCN)C(=O)NC(c2ccc(OC3OC(CO)C(O)C(O)C3OC3OC(CO)C(O)C(O)C3O)cc2)C(=O)NC(C(C)O)C(=O)NC(c2ccc(O)cc2)C(=O)NCC(=O)NC(CC(C)C)C(=O)NC(C)C(=O)NC(c2ccc(O)c(Cl)c2)C(=O)OC1C(N)=O (stereo not shown)	resazurin	ATCC607	72 h	3.25 µg/mL
CO[C@H]1/C=C/O[C@@]2(C)Oc3c(C)c(O)c4c(O)c(c(/C=N/N5CCN(C)CC5)c(O)c4c3C2=O)NC(=O)/C(C)=C\C=C\[C@H](C)[C@H](O)[C@@H](C)[C@@H](O)[C@@H](C)[C@H](OC(C)=O)[C@@H]1C	broth dilution	ATCC607		> 200 µg/mL
CCC(C)(C)C(=O)Oc1ccccc1C(=O)Nc1ncc([N+](=O)[O-])s1	agar dilution	MC^2155		> 25 µM
CC(C)=CCC/C(C)=C/COCCNC1C2CC3CC(C2)CC1C3 (stereo not shown)				6.2 µg/mL
NNC(=O)c1ccncc1				1 µg/mL
CO[C@H]1/C=C/O[C@@]2(C)Oc3c(C)c(O)c4c(O)c(c(/C=N/N5CCN(C)CC5)c(O)c4c3C2=O)NC(=O)/C(C)=C\C=C\[C@H](C)[C@H](O)[C@@H](C)[C@@H](O)[C@@H](C)[C@H](OC(C)=O)[C@@H]1C	resazurin	ATCC607	72 h	1.58 µg/mL
NC[C@H]1O[C@@H](O[C@@H]([C@H](NCCCC(=O)NCc2ccc(N3CCC(Oc4ccc(OC(F)(F)F)cc4)CC3)cc2)C(N)=O)[C@H]2O[C@@H](n3ccc(=O)[nH]c3=O)C(O)C2O)[C@H](O)[C@@H]1O (stereo partly shown)		ATCC607		0.2 µg/mL
COC1C(O)C(n2ccc(=O)[nH]c2=O)OC1C(OC1OC(C(=O)NC2CCCCNC2=O)=CC(O)C1O)C(N)=O (stereo not shown)	broth dilution	ATCC607		6.5 µg/mL
CC(C)=CCC/C(C)=C/CNCCNC1C2CC3CC(C2)CC1C3 (stereo not shown)				3.1 µg/mL
CN[C@H](CC(C)C)C(=O)N[C@H]1C(=O)N[C@@H](CC(N)=O)C(=O)N[C@H]2C(=O)N[C@H]3C(=O)N[C@H](C(=O)N[C@H](C(=O)O)c4cc(O)cc(O)c4-c4cc3ccc4O)[C@H](O)c3ccc(c(Cl)c3)Oc3cc2cc(c3O[C@@H]2O[C@H](CO)[C@@H](O)[C@H](O)[C@H]2O[C@H]2C[C@](C)(N)[C@H](O)[C@H](C)O2)Oc2ccc(cc2Cl)[C@H]1O	resazurin	MC^2155	24 h	0.78 µg/mL
CC(C)=CCC/C(C)=C/CNCCOC(C)(C)C				50 µg/mL
CNC(C)C1CCC(N)C(OC2C(N)CC(N)C(OC3OCC(C)(O)C(NC)C3O)C2O)O1 (stereo not shown)	broth dilution		72 h	1 µg/mL
C/C(=N\NC(=N)N)c1cccc(/C(C)=N/NC(=N)N)c1		MC2155		15.6 to 31.3 µM
